MIC, MIC50 and MIC90 data for five compounds are collected here from ChEMBL document CHEMBL1145515, “In Vitro activities of isepamicin, other aminoglycosides, and capreomycin against clinical isolates of rapidly growing mycobacteria in Taiwan” (2007).

≈ marks a conversion by molar mass, not a printed value.

Broadly, the MIC is the least concentration at which growth counts as inhibited. Read a low MIC as greater potency. As usually defined, the MIC50 is the lowest concentration that inhibits either 50% of growth or 50% of the strains tested, depending on the study. A higher MIC50 goes with lower susceptibility. For orientation: MIC90 means an inhibitory concentration at the 90% level, which refers to growth in some studies and to a panel of isolates in others. Read a low MIC90 as greater potency.

Format in all cases: functional
For experiment [1], the system named is Mycobacteroides abscessus. Kind of experiment: Antimicrobial activity against Mycobacterium abscessus R49 isolate after 3 to 5 days by broth microdilution method. Summed up: (§1)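 Clinical isolates subcultured on Trypticase soy agar with 5% sheep blood, 30°C, 72 h. Colonies suspended in cation-supplemented Mueller-Hinton broth to a final inoculum of 5 × 10^5 CFU/ml. Twofold serial dilutions made in the same broth, final well concentrations 0.25 to 128 μg/ml. Trays incubated at 30°C; MIC read after 3 to 5 days.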

The subject of experiment [2] is Mycobacteroides abscessus. Description: Antimicrobial activity against Mycobacterium abscessus R54 isolate after 3 to 5 days by broth microdilution method. Summed up: as §1
For orientation: Broth dilution looks for growth in wells or tubes with falling amounts of substance.

Experiment [3] has as its system Mycobacteroides abscessus. Kind of experiment: Antimicrobial activity against Mycobacterium abscessus R50 isolate after 3 to 5 days by broth microdilution method. Summed up: as §1
Experiment [4] deals with Mycobacteroides abscessus. Kind of experiment: Antimicrobial activity against Mycobacterium abscessus CH10 isolate after 3 to 5 days by broth microdilution method. Summed up: as §1
Experiment [5] concerns Mycobacteroides abscessus. Description: Antimicrobial activity against Mycobacterium abscessus R61 isolate after 3 to 5 days by broth microdilution method. Summed up: as §1
For experiment [6], the system named is Mycolicibacterium fortuitum. Description: Antimicrobial activity against Mycobacterium fortuitum V146 isolate after 3 to 5 days by broth microdilution method. Summed up: as §1
Experiment [7] relates to Mycobacteroides abscessus. Description: Antimicrobial activity against Mycobacterium abscessus NTU446 isolate after 3 to 5 days by broth microdilution method. Summed up: as §1
The subject of experiment [8] is Mycobacteroides abscessus. Description: Antimicrobial activity against Mycobacterium abscessus R39 isolate after 3 to 5 days by broth microdilution method. Summed up: as §1
In experiment [9] the test system is Mycobacteroides abscessus. Description: Antimicrobial activity against Mycobacterium abscessus after 3 to 5 days by broth microdilution method. Summed up:
as §1

Experiment [10] relates to Mycobacteroides abscessus. Kind of experiment: Antimicrobial activity against Mycobacterium abscessus R31 isolate after 3 to 5 days by broth microdilution method. Summed up: as §1
Experiment [11] relates to Mycobacteroides abscessus. Kind of experiment: Antimicrobial activity against Mycobacterium abscessus NTU445 isolate after 3 to 5 days by broth microdilution method. Summed up:
as §1

For experiment [12], the system named is Mycolicibacterium fortuitum. Kind of experiment: Antimicrobial activity against Mycobacterium fortuitum V13 isolate after 3 to 5 days by broth microdilution method. Summed up: as §1
Experiment [13] concerns Mycolicibacterium fortuitum. Description: Antimicrobial activity against Mycobacterium fortuitum V61 isolate after 3 to 5 days by broth microdilution method. Summed up: as §1
In experiment [14] the test system is Mycobacteroides abscessus. Kind of experiment: Antimicrobial activity against Mycobacterium abscessus NTU459 isolate after 3 to 5 days by broth microdilution method. Summed up: as §1
Experiment [15] relates to Mycobacteroides abscessus. Kind of experiment: Antimicrobial activity against Mycobacterium abscessus V120 isolate after 3 to 5 days by broth microdilution method. Summed up: as §1
For experiment [16], the system named is Mycobacteroides abscessus. Kind of experiment: Antimicrobial activity against Mycobacterium abscessus R51 isolate after 3 to 5 days by broth microdilution method. Summed up:
as §1

A further experiment has as its system Mycobacteroides chelonae. Kind of experiment: Antimicrobial activity against Mycobacterium chelonae after 3 to 5 days by broth microdilution method. Summed up: as §1
In experiment [17] the test system is Mycobacteroides abscessus. Description: Antimicrobial activity against Mycobacterium abscessus R53 isolate after 3 to 5 days by broth microdilution method. Summed up:
as §1

Experiment [18] has as its system Mycolicibacterium fortuitum. Description: Antimicrobial activity against Mycobacterium fortuitum after 3 to 5 days by broth microdilution method. Summed up: as §1
The test system of experiment [19] is Mycobacteroides abscessus. Kind of experiment: Antimicrobial activity against Mycobacterium abscessus R47 isolate after 3 to 5 days by broth microdilution method. Summed up:
as §1

Experiment [20] deals with Mycobacteroides abscessus. Description: Antimicrobial activity against Mycobacterium abscessus R65 isolate after 3 to 5 days by broth microdilution method. Summed up: as §1

As to `NC[C@H]1O[C@H](O[C@H]2C(O)[C@@H](O[C@H]3O[C@H](CO)[C@@H](O)[C@H](N)[C@H]3O)[C@H](N)C[C@@H]2N)[C@H](N)C[C@@H]1O` (single isomer, unassigned) [TOBRAMYCIN], the MIC is 16 µg/mL (≈ 34.2 µM) in experiment [1]; 32 µg/mL (≈ 68.4 µM) in experiment [2]; 16 µg/mL (≈ 34.2 µM) in [3]; above 128 µg/mL in experiment [4]; 16 µg/mL (≈ 34.2 µM) in experiment [5]; 64 µg/mL (≈ 137 µM) in [6]. Further, the minimal inhibitory concentration (MIC) was 4 µg/mL (≈ 8.56 µM) in [7]; 32 µg/mL (≈ 68.4 µM) in experiment [8]; above 128 µg/mL in experiment [10]; 16 µg/mL (≈ 34.2 µM) in experiment [11]; 128 µg/mL (≈ 274 µM) in experiment [12]; 64 µg/mL (≈ 137 µM) in experiment [13]. For the same compound, the minimum inhibitory concentration (MIC) in experiment [14] is 8 µg/mL (≈ 17.1 µM); in [15] it was 16 µg/mL (≈ 34.2 µM); in experiment [16], 32 µg/mL (≈ 68.4 µM); in [17], 8 µg/mL (≈ 17.1 µM); in experiment [19], 16 µg/mL (≈ 34.2 µM); in [20], 16 µg/mL (≈ 34.2 µM). Further, the MIC50 was 8 µg/mL (≈ 17.1 µM) in [9], 16 µg/mL (≈ 34.2 µM) against Mycobacteroides chelonae and 16 µg/mL (≈ 34.2 µM) in [18]. Further, the MIC90 in experiment [9] was 16 µg/mL (≈ 34.2 µM); against Mycobacteroides chelonae it was 32 µg/mL (≈ 68.4 µM); in experiment [18], 64 µg/mL (≈ 137 µM).
With `CN[C@@H]1[C@H](O[C@H]2[C@H](O[C@H]3[C@H](O)[C@@H](O)[C@H](N=C(N)N)[C@@H](O)[C@@H]3N=C(N)N)O[C@@H](C)[C@]2(O)C=O)O[C@@H](CO)[C@H](O)[C@H]1O` (stereo in doubt) [STREPTOMYCIN], the MIC in experiment [1] was 128 µg/mL (≈ 220 µM); in experiment [2], above 128 µg/mL; in [3] it was above 128 µg/mL; in experiment [4], above 128 µg/mL; in experiment [5] it was above 128 µg/mL; in [6] it was above 128 µg/mL. For the same compound, the MIC is above 128 µg/mL in experiment [7]; above 128 µg/mL in [8]; above 128 µg/mL in [10]; above 128 µg/mL in [11]; 128 µg/mL (≈ 220 µM) in experiment [12]; above 128 µg/mL in experiment [13]. Also, the minimum inhibitory concentration (MIC) is above 128 µg/mL in [14]; 128 µg/mL (≈ 220 µM) in [15]; above 128 µg/mL in experiment [16]; 128 µg/mL (≈ 220 µM) in experiment [17]; above 128 µg/mL in [19]; above 128 µg/mL in experiment [20]. The results for the MIC50 (in [9]; against Mycobacteroides chelonae; in experiment [18]) were 128 µg/mL (≈ 220 µM), 64 µg/mL (≈ 110 µM) and 64 µg/mL (≈ 110 µM), respectively. The MIC90 in experiment [9] was above 128 µg/mL; with Mycobacteroides chelonae it was 128 µg/mL (≈ 220 µM); in experiment [18] it was 128 µg/mL (≈ 220 µM).
For `NCC[C@H](O)C(=O)N[C@@H]1C[C@H](N)[C@@H](O[C@H]2O[C@H](CN)[C@@H](O)[C@H](O)[C@H]2O)[C@H](O)[C@H]1O[C@H]1O[C@H](CO)[C@@H](O)[C@H](N)[C@H]1O` [AMIKACIN], the minimal inhibitory concentration (MIC) in [1] was 32 µg/mL (≈ 54.6 µM); in experiment [2] it was 32 µg/mL (≈ 54.6 µM); in experiment [3], 32 µg/mL (≈ 54.6 µM); in experiment [4] it was above 128 µg/mL; in experiment [5], 32 µg/mL (≈ 54.6 µM); in [6] it was 4 µg/mL (≈ 6.83 µM). Further, the MIC in experiment [7] is 32 µg/mL (≈ 54.6 µM); in experiment [8], 64 µg/mL (≈ 109 µM); in [10] it was above 128 µg/mL; in experiment [11], 32 µg/mL (≈ 54.6 µM); in experiment [12] it was 4 µg/mL (≈ 6.83 µM); in [13], 4 µg/mL (≈ 6.83 µM). For the same compound, the minimum inhibitory concentration (MIC) in [14], in experiment [15], in experiment [16], in [17], in experiment [19] and in [20] was 32 µg/mL (≈ 54.6 µM) throughout. The MIC50 turned out to be 16 µg/mL (≈ 27.3 µM) in [9], 8 µg/mL (≈ 13.7 µM) with Mycobacteroides chelonae and 1 µg/mL (≈ 1.71 µM) in [18]. Further, the figures for the MIC90 (in experiment [9]; with Mycobacteroides chelonae; in experiment [18]) were 32 µg/mL (≈ 54.6 µM), 8 µg/mL (≈ 13.7 µM) and 4 µg/mL (≈ 6.83 µM), respectively.
Consider `CN[C@@H]1[C@@H](O)[C@@H](O[C@@H]2[C@@H](O)[C@H](O[C@H]3O[C@H](CN)[C@@H](O)[C@H](O)[C@H]3O)[C@@H](N)C[C@H]2NC(=O)[C@@H](O)CN)OC[C@]1(C)O` [ISEPAMICIN], for which the minimum inhibitory concentration (MIC) in experiment [1] was 8 µg/mL (≈ 14 µM); in experiment [2], 16 µg/mL (≈ 28.1 µM); in experiment [3], 16 µg/mL (≈ 28.1 µM); in experiment [4] it was above 128 µg/mL; in [5], 16 µg/mL (≈ 28.1 µM); in experiment [6] it was 32 µg/mL (≈ 56.2 µM). The MIC in experiment [7] was 16 µg/mL (≈ 28.1 µM); in experiment [8], 32 µg/mL (≈ 56.2 µM); in [10], above 128 µg/mL; in [11], 32 µg/mL (≈ 56.2 µM); in experiment [12], 64 µg/mL (≈ 112 µM); in experiment [13], 32 µg/mL (≈ 56.2 µM). Moreover, the MIC in [14] came to 32 µg/mL (≈ 56.2 µM); in experiment [15], 8 µg/mL (≈ 14 µM); in [16], 16 µg/mL (≈ 28.1 µM); in experiment [17], 16 µg/mL (≈ 28.1 µM); in experiment [19], 16 µg/mL (≈ 28.1 µM); in [20], 16 µg/mL (≈ 28.1 µM). For the same compound, the MIC50 in [9] was 8 µg/mL (≈ 14 µM); against Mycobacteroides chelonae it was 4 µg/mL (≈ 7.02 µM); in experiment [18] it was 8 µg/mL (≈ 14 µM). In addition, the MIC90 in experiment [9] was found to be 16 µg/mL (≈ 28.1 µM); with Mycobacteroides chelonae it was 8 µg/mL (≈ 14 µM); in [18], 16 µg/mL (≈ 28.1 µM).
Turning to `NC[C@H]1O[C@H](O[C@H]2[C@H](O)[C@@H](O[C@H]3O[C@H](CO)[C@@H](O)[C@H](N)[C@H]3O)[C@H](N)C[C@@H]2N)[C@H](O)[C@@H](O)[C@@H]1O` [KANAMYCIN], the minimal inhibitory concentration (MIC) is 4 µg/mL (≈ 8.26 µM) in experiment [1]; 8 µg/mL (≈ 16.5 µM) in [2]; 8 µg/mL (≈ 16.5 µM) in experiment [3]; above 128 µg/mL in experiment [4]; 8 µg/mL (≈ 16.5 µM) in experiment [5]; 32 µg/mL (≈ 66 µM) in experiment [6]. In addition, the MIC in experiment [7] was 8 µg/mL (≈ 16.5 µM); in experiment [8], 16 µg/mL (≈ 33 µM); in [10], above 128 µg/mL; in experiment [11], 16 µg/mL (≈ 33 µM); in experiment [12], above 128 µg/mL; in [13] it was 32 µg/mL (≈ 66 µM). Moreover, the MIC was determined as 16 µg/mL (≈ 33 µM) in experiment [14]; 8 µg/mL (≈ 16.5 µM) in experiment [15]; 16 µg/mL (≈ 33 µM) in [16]; 4 µg/mL (≈ 8.26 µM) in experiment [17]; 8 µg/mL (≈ 16.5 µM) in experiment [19]; 8 µg/mL (≈ 16.5 µM) in experiment [20]. In addition, the MIC50 in experiment [9] turned out to be 8 µg/mL (≈ 16.5 µM); in the experiment on Mycobacteroides chelonae, 4 µg/mL (≈ 8.26 µM); in [18], 8 µg/mL (≈ 16.5 µM). The MIC90 was 8 µg/mL (≈ 16.5 µM) in experiment [9], 8 µg/mL (≈ 16.5 µM) with Mycobacteroides chelonae and 32 µg/mL (≈ 66 µM) in experiment [18].
